Measured values published in the array DNA melting data of Ke et al. (doi:10.1101/2024.01.08.574731).

Key:
[1] = folding enthalpy; higher = less favourable; fluorescence melt of hairpins on a sequencing array, two-state fit; conditions: sodium 0.088 M
Summary of the method: (§1)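 Library hairpins on a sequenced MiSeq flow cell carried annealed Cy3 and quencher oligos, and their Cy3 fluorescence was imaged in 50 mM Na-HEPES pH 8.0 with 25 mM NaCl, in 2.5 °C steps up to 60 °C. Signals were normalised to Cy3 before quenching and to control constructs. Melting temperature and folding enthalpy were obtained from bootstrapped two-state fits, combined by inverse-variance weighting across four replicates, and the fitted temperatures were then raised by 9.35 °C to match UV melts.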

[2] = melting temperature; fluorescence melt of hairpins on a sequencing array, two-state fit, raised by 9.35 °C to match UV melts; conditions: sodium 0.088 M
Summary of the method: as §1

Sequence | folding enthalpy [1] | Tm [2]
GATCCCTTTGGGGATC ((((((....)))))) | -46 kcal/mol | 62.8 °C
GATCCCTTTTGGGATC ((((((....)))))) | -38.3 kcal/mol | 60.1 °C
GATCCGAAACGGATC ((((((...)))))) | -35.4 kcal/mol | 57 °C
GATCCGAAATCGGATC ((((((....)))))) | -35.4 kcal/mol | 54.9 °C
GATCCGAAGCCGGATC ((((((....)))))) | -39.6 kcal/mol | 55.4 °C
GATCCGACACGGATC ((((((...)))))) | -35.6 kcal/mol | 59.1 °C
GATCCGACCCGGATC ((((((...)))))) | -39.9 kcal/mol | 56.6 °C
GATCCGACTGCGGATC ((((((....)))))) | -48.8 kcal/mol | 56.1 °C
GATCCGACTTCGGATC ((((((....)))))) | -39.6 kcal/mol | 57.4 °C
GATCCGAGCCGGATC ((((((...)))))) | -44.5 kcal/mol | 56.3 °C
GATCCGAGGCCGGATC ((((((....)))))) | -45.5 kcal/mol | 56.4 °C
GATCCGAGGCGGATC ((((((...)))))) | -43.4 kcal/mol | 56.8 °C
GATCCGAGTCCGGATC ((((((....)))))) | -40.2 kcal/mol | 56 °C
GATCCGATAACGGATC ((((((....)))))) | -33.1 kcal/mol | 59.1 °C
GATCCGATCTCGGATC ((((((....)))))) | -40.9 kcal/mol | 62.2 °C
GATCCGATGGCGGATC ((((((....)))))) | -42.8 kcal/mol | 56.6 °C
GATCCGATTCCGGATC ((((((....)))))) | -43.5 kcal/mol | 57.1 °C
GATCCGATTGCGGATC ((((((....)))))) | -38.4 kcal/mol | 56.1 °C
GATCCGCAACGGATC ((((((...)))))) | -33 kcal/mol | 55.8 °C
GATCCGCAAGCGGATC ((((((....)))))) | -39 kcal/mol | 68 °C
GATCCGCAATCGGATC ((((((....)))))) | -35.1 kcal/mol | 56 °C
GATCCGCCACCGGATC ((((((....)))))) | -34.3 kcal/mol | 56.4 °C
GATCCGCCCACGGATC ((((((....)))))) | -43.6 kcal/mol | 59.5 °C
GATCCGCCCCGGATC ((((((...)))))) | -36.8 kcal/mol | 58.4 °C

Sequence | folding enthalpy [1] | Tm [2]
GATCCGCCCGCGGATC ((((((....)))))) | -38.3 kcal/mol | 68.7 °C
GATCCGCCGGCGGATC ((((((....)))))) | -45.4 kcal/mol | 68.9 °C
GATCCGCGAACGGATC ((((((....)))))) | -42.3 kcal/mol | 58.9 °C
GATCCGCGACCGGATC ((((((....)))))) | -38.4 kcal/mol | 54.8 °C
GATCCGCGATCGGATC ((((((....)))))) | -28.8 kcal/mol | 57.4 °C
GATCCGCGGTCGGATC ((((((....)))))) | -42.7 kcal/mol | 57.2 °C
GATCCGCGTCCGGATC ((((((....)))))) | -41.8 kcal/mol | 57.6 °C
GATCCGCTATCGGATC ((((((....)))))) | -40.2 kcal/mol | 57.2 °C
GATCCGCTCACGGATC ((((((....)))))) | -41.3 kcal/mol | 63.3 °C
GATCCGCTCTCGGATC ((((((....)))))) | -33.8 kcal/mol | 60 °C
GATCCGCTTCCGGATC ((((((....)))))) | -38.2 kcal/mol | 57.6 °C
GATCCGCTTTCGGATC ((((((....)))))) | -40.4 kcal/mol | 57.8 °C
GATCCGGCACGGATC ((((((...)))))) | -36 kcal/mol | 69.2 °C
GATCCGGCCCCGGATC ((((((....)))))) | -47.8 kcal/mol | 61.1 °C
GATCCGGCCGCGGATC ((((((....)))))) | -41.5 kcal/mol | 58 °C
GATCCGGCGACGGATC ((((((....)))))) | -33.4 kcal/mol | 67.4 °C
GATCCGGGCTCGGATC ((((((....)))))) | -44.6 kcal/mol | 59.3 °C
GATCCGGGGCCGGATC ((((((....)))))) | -41.4 kcal/mol | 61 °C
GATCCGGGGGCGGATC ((((((....)))))) | -38.3 kcal/mol | 60.1 °C
GATCCGGGTCGGATC ((((((...)))))) | -29.6 kcal/mol | 58.6 °C
GATCCGGTCCCGGATC ((((((....)))))) | -35.4 kcal/mol | 65.3 °C
GATCCGGTGACGGATC ((((((....)))))) | -38.9 kcal/mol | 67.3 °C
GATCCGGTGCGGATC ((((((...)))))) | -45.2 kcal/mol | 57.5 °C
GATCCGGTGGCGGATC ((((((....)))))) | -31.4 kcal/mol | 56.5 °C

Sequence | folding enthalpy [1] | Tm [2]
GATCCGGTGTCGGATC ((((((....)))))) | -37.2 kcal/mol | 57.6 °C
GATCCGTAAACGGATC ((((((....)))))) | -38.2 kcal/mol | 60.3 °C
GATCCGTACCGGATC ((((((...)))))) | -34.8 kcal/mol | 58.9 °C
GATCCGTATCCGGATC ((((((....)))))) | -39 kcal/mol | 58.2 °C
GATCCGTATCGGATC ((((((...)))))) | -30.3 kcal/mol | 57.3 °C
GATCCGTCCCCGGATC ((((((....)))))) | -32.1 kcal/mol | 56.5 °C
GATCCGTCGTCGGATC ((((((....)))))) | -36.3 kcal/mol | 60.1 °C
GATCCGTGACGGATC ((((((...)))))) | -38.3 kcal/mol | 59.9 °C
GATCCGTGCCCGGATC ((((((....)))))) | -50.9 kcal/mol | 56.6 °C
GATCCGTGCGCGGATC ((((((....)))))) | -48.4 kcal/mol | 65 °C
GATCCGTGGCCGGATC ((((((....)))))) | -39.1 kcal/mol | 57.7 °C
GATCCGTTAACGGATC ((((((....)))))) | -43.2 kcal/mol | 64 °C
GATCCGTTACCGGATC ((((((....)))))) | -34.6 kcal/mol | 59.5 °C
GATCCGTTCCCGGATC ((((((....)))))) | -43.4 kcal/mol | 55.7 °C
GATCCGTTCGCGGATC ((((((....)))))) | -50.4 kcal/mol | 61.3 °C
GATCCGTTCTCGGATC ((((((....)))))) | -42.2 kcal/mol | 60.7 °C
GATCCTAAAAAGGATC ((((((....)))))) | -27.9 kcal/mol | 47.6 °C
GATCCTAAGTAGGATC ((((((....)))))) | -39.5 kcal/mol | 51.7 °C
GATCCTAATAAGGATC ((((((....)))))) | -40.1 kcal/mol | 50.8 °C
GATCCTACAAGGATC ((((((...)))))) | -33.6 kcal/mol | 54.5 °C
GATCCTACACAGGATC ((((((....)))))) | -35.9 kcal/mol | 51.6 °C
GATCCTACCAAGGATC ((((((....)))))) | -38.1 kcal/mol | 53.2 °C
GATCCTACCCAGGATC ((((((....)))))) | -39.9 kcal/mol | 51.2 °C
GATCCTACTAAGGATC ((((((....)))))) | -35.1 kcal/mol | 52.5 °C

Sequence | folding enthalpy [1] | Tm [2]
GATCCTAGAAAGGATC ((((((....)))))) | -30.6 kcal/mol | 48.5 °C
GATCCTAGCTAGGATC ((((((....)))))) | -56.9 kcal/mol | 54.1 °C
GATCCTAGGTAGGATC ((((((....)))))) | -38.7 kcal/mol | 52.9 °C
GATCCTAGTAAGGATC ((((((....)))))) | -41.1 kcal/mol | 52.2 °C
GATCCTAGTAGGATC ((((((...)))))) | -34.1 kcal/mol | 52.4 °C
GATCCTAGTGAGGATC ((((((....)))))) | -36.2 kcal/mol | 50.9 °C
GATCCTAGTTAGGATC ((((((....)))))) | -33.7 kcal/mol | 51.7 °C
GATCCTATCAGGATC ((((((...)))))) | -35.7 kcal/mol | 57.2 °C
GATCCTATTAGGATC ((((((...)))))) | -34.6 kcal/mol | 53.4 °C
GATCCTCACAAGGATC ((((((....)))))) | -33.6 kcal/mol | 53 °C
GATCCTCAGGAGGATC ((((((....)))))) | -30.9 kcal/mol | 55.2 °C
GATCCTCCAAGGATC ((((((...)))))) | -31.8 kcal/mol | 53.7 °C
GATCCTCCCAAGGATC ((((((....)))))) | -43.1 kcal/mol | 53.1 °C
GATCCTCCCGAGGATC ((((((....)))))) | -36.9 kcal/mol | 56.4 °C
GATCCTCCGGAGGATC ((((((....)))))) | -29.5 kcal/mol | 55.1 °C
GATCCTCGTAGGATC ((((((...)))))) | -34.2 kcal/mol | 54.5 °C
GATCCTCTACAGGATC ((((((....)))))) | -31.1 kcal/mol | 51.8 °C
GATCCTCTCCAGGATC ((((((....)))))) | -36.3 kcal/mol | 50.8 °C
GATCCTCTCTAGGATC ((((((....)))))) | -38.2 kcal/mol | 51.6 °C
GATCCTGAAAGGATC ((((((...)))))) | -38.7 kcal/mol | 65.9 °C
GATCCTGAAGAGGATC ((((((....)))))) | -36.2 kcal/mol | 55.4 °C
GATCCTGAGAGGATC ((((((...)))))) | -31.1 kcal/mol | 50.7 °C
GATCCTGCAAAGGATC ((((((....)))))) | -34.6 kcal/mol | 61.3 °C
GATCCTGCGAAGGATC ((((((....)))))) | -42.6 kcal/mol | 59.5 °C
